Results: ChEMBL document CHEMBL1122781, “[(Aminomethyl)aryloxy]acetic acid esters. A new class of high-ceiling diuretics. 1. Effects of nitrogen and aromatic nuclear substitution” (J Med Chem, 1984)

Columns and labels:
Rattus norvegicus [1] = experiment: Diuretic activity was evaluated by measuring amount of Cl- during 0-6 hr in urine of normotensive saline loaded rats at 1.0mg/kg, po; format: ADME, organism-based; conditions: in vivo, 1 mg/kg
Method in brief: (§1)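 Male Sprague–Dawley rats (275–375 g), fed and watered ad libitum before testing but not during it, eight per group. Compound in 0.2% methylcellulose/water given orally at 2 mL/kg, immediately followed by a 0.9% saline load equal to 5% of body weight. Rats were kept in individual metabolism cages. Urine was sampled at 2, 6 and 24 h for volume, Na+, K+, Cl−, uric acid and osmolality.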

Rattus norvegicus [2] = experiment: Diuretic activity was evaluated by measuring amount of Na+ during 0-6 hr in urine of normotensive saline loaded rats at 30.0mg/kg, po; format: ADME, organism-based; conditions: in vivo, 30 mg/kg
Method in brief: (§2)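 Male normotensive Sprague–Dawley rats (275–375 g), eight per group. Test compound or vehicle (0.2% methylcellulose in water, 2 mL/kg) is given by mouth, followed at once by a 0.9% saline load equal to 5% of body weight. Rats are housed in metabolism cages without food or water. Urine is collected at 2, 6 and 24 h and assayed for Na+, K+, Cl−, uric acid and osmolality.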

Canis familiaris [3] = experiment: Diuretic activity was evaluated by measuring amount of K+ during 0-6 h in urine of normotensive saline loaded dogs at 1.0 mg/kg, po; format: ADME, organism-based, Canis lupus familiaris; design: dose 1 mg/kg, route oral; conditions: dog, in vivo
Method in brief: (§3)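 Conscious female dogs, each given one oral dose per experiment. Urine and heparinized venous plasma were taken at each collection time. Urine was centrifuged and chilled, and plasma was separated within 30 min. Both were assayed for Na+, K+, Cl−, urate and glucose. Results are mean excretion in mequiv kg−1 (6 h)−1, with at least two dogs per dose.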

Rattus norvegicus [4] = experiment: Diuretic activity was evaluated by measuring amount of Na+ during 0-6 h in urine of normotensive saline loaded rats at 3.0 mg/kg, po; format: ADME, organism-based; design: dose 3 mg/kg, route oral; conditions: in vivo; method in brief: as §2
Canis familiaris [5] = experiment: Diuretic activity was evaluated by measuring amount of Cl- during 0-6 h in urine of normotensive saline loaded dogs at 0.3mg/kg, po; format: ADME, organism-based, Canis lupus familiaris; conditions: dog, in vivo; method in brief: as §3
Canis familiaris [6] = experiment: Diuretic activity was evaluated by measuring amount of Cl- during 0-6 h in urine of normotensive saline loaded dogs at 3.0 mg/kg, po; format: ADME, organism-based, Canis lupus familiaris; design: dose 3 mg/kg, route oral; conditions: dog, in vivo; method in brief: as §3
Rattus norvegicus [7] = experiment: Percent change of arterial blood pressure in spontaneously hypertensive rats at the dose of 3 mg/kg (p.o.) after […] (control BP(mm Hg)=221); format: functional; conditions: route oral
Rattus norvegicus [8] = experiment: Diuretic activity was evaluated by measuring amount of K+ during 0-6 h in urine of normotensive saline loaded rats at 1.0 mg/kg, po; format: ADME, organism-based; design: dose 1 mg/kg, route oral; conditions: in vivo; method in brief: as §1
[9] = Diuretic activity was evaluated by measuring amount of K+ during 0-6 hr in urine of […] monkey at 1 mg/kg, po; format: ADME, organism-based; design: dose 1 mg/kg, route oral; conditions: simiiformes, in vivo
Method in brief: (§4)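 Male and female cynomolgus monkeys, fasted 16–18 h with water until dosing, six per dose. Compound or vehicle was given by pediatric nasogastric tube, followed at once by a 50 mL/kg water load. Monkeys were kept in metabolism cages without food or water for 6 h. Urine was collected at 0–1, 1–2, 2–4 and 4–6 h, and volume, electrolytes, uric acid and glucose were measured.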

[10] = Diuretic activity was evaluated by measuring amount of Cl- during 0-6 h in urine of normotensive […] monkey at 3 mg/kg, po; format: ADME, organism-based; design: dose 3 mg/kg, route oral; conditions: simiiformes, in vivo; method in brief: as §4
Canis familiaris [11] = experiment: Diuretic activity was evaluated by measuring amount of Na+ during 0-6 hr in urine of normotensive saline loaded dogs at 3.0mg/kg, po; format: ADME, organism-based, Canis lupus familiaris; conditions: dog, in vivo, 3 mg/kg
Method in brief: (§5)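 Conscious dogs, each given a single oral dose per experiment, with at least two dogs per dose. Urine volume is measured; aliquots are centrifuged and chilled. Heparinized venous blood (4 mL) is drawn at each urine collection. Urine and plasma are analyzed for Na+, K+, Cl−, urate and glucose. Result is mean Na+ excretion in mequiv kg−1 (6 h)−1.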

Canis familiaris [12] = experiment: Diuretic activity was evaluated by measuring amount of K+ during 0-6 hr in urine of normotensive saline loaded dogs at 0.3mg/kg, po; format: ADME, organism-based, Canis lupus familiaris; conditions: dog, in vivo; method in brief: as §3
[13] = Diuretic activity was evaluated by measuring amount of K+ during 0-6 hr in urine of normotensive water loaded monkey at 3mg/kg, po; conditions: simiiformes, in vivo
Rattus norvegicus [14] = experiment: Diuretic activity was evaluated by measuring amount of Na+ during 0-6 hr in urine of normotensive saline loaded rats at 0.1 mg/kg, po; format: ADME, organism-based; design: dose 0.1 mg/kg, route oral; conditions: in vivo; method in brief: as §2
Canis familiaris [15] = experiment: Diuretic activity was evaluated by measuring amount of Cl- during 0-6 h in urine of normotensive saline loaded dogs at 1.0 mg/kg, po; format: ADME, organism-based, Canis lupus familiaris; design: dose 1 mg/kg, route oral; conditions: dog, in vivo; method in brief: as §3
Rattus norvegicus [16] = experiment: Diuretic activity was evaluated by measuring amount of Cl- during 0-6 hr in urine of normotensive saline loaded rats at 100.0mg/kg, po; format: ADME, organism-based; conditions: in vivo, 100 mg/kg; method in brief: as §1
Rattus norvegicus [17] = experiment: Percent change of arterial blood pressure in spontaneously hypertensive rats at the dose of 3 mg/kg (p.o.) after 24 hr (control BP(mm Hg)=221); format: functional; conditions: route oral
Rattus norvegicus [18] = experiment: Percent change of arterial blood pressure in spontaneously hypertensive rats at the dose of 1 mg/kg (p.o.) after […] (control BP(mm Hg)=215); format: functional; conditions: route oral
[19] = Diuretic activity was evaluated by measuring amount of Na+ during 0-6 hr in urine of […] monkey at 3mg/kg, po; format: ADME, organism-based; conditions: simiiformes, in vivo
Method in brief: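 Male and female cynomolgus monkeys, fasted 16–18 h with water until dosing, six per dose. Compound or vehicle is given through a nasogastric tube, then a 50 mL/kg water load. No food or water for 6 h in metabolism cages. Urine is collected at 0–1, 1–2, 2–4 and 4–6 h and analyzed for electrolytes, uric acid and glucose.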

Rattus norvegicus [20] = experiment: Percent change of arterial blood pressure in spontaneously hypertensive rats at the dose of 1 mg/kg (p.o.) after 24 hr (control BP(mm Hg)=215); format: functional; conditions: route oral
Rattus norvegicus [21] = experiment: Diuretic activity was evaluated by measuring amount of K+ during 0-6 hr in urine of normotensive saline loaded rats at 30.0mg/kg, po; format: ADME, organism-based; conditions: in vivo, 30 mg/kg; method in brief: as §2
Canis familiaris [22] = experiment: Diuretic activity was evaluated by measuring amount of K+ during 0-6 hr in urine of normotensive saline loaded dogs at 3.0mg/kg, po; format: ADME, organism-based, Canis lupus familiaris; conditions: dog, in vivo, 3 mg/kg; method in brief: as §3
Canis familiaris [23] = experiment: Diuretic activity was evaluated by measuring amount of Na+ during 0-6 h in urine of normotensive saline loaded dogs at 0.03 mg/kg, po; format: ADME, organism-based, Canis lupus familiaris; design: dose 0.03 mg/kg, route oral; conditions: dog, in vivo; method in brief: as §5
Rattus norvegicus [24] = experiment: Percent change of arterial blood pressure in spontaneously hypertensive rats at the dose of 1 mg/kg (p.o.) after 6 hr (control BP(mm Hg)=215); format: functional; conditions: route oral
Rattus norvegicus [25] = experiment: Diuretic activity was evaluated by measuring amount of Na+ during 0-6 h in urine of normotensive saline loaded rats at 0.3 mg/kg, po; format: ADME, organism-based; design: dose 0.3 mg/kg, route oral; conditions: in vivo; method in brief: as §2
Rattus norvegicus [26] = experiment: Diuretic activity was evaluated by measuring amount of Cl- during 0-6 hr in urine of normotensive saline loaded rats at 3.0mg/kg, po; format: ADME, organism-based; conditions: in vivo, 3 mg/kg; method in brief: as §1
Rattus norvegicus [27] = experiment: Diuretic activity was evaluated by measuring amount of K+ during 0-6 hr in urine of normotensive saline loaded rats at 0.1 mg/kg, po; format: ADME, organism-based; design: dose 0.1 mg/kg, route oral; conditions: in vivo; method in brief: as §1
[28] = Diuretic activity was evaluated by measuring amount of Cl- during 0-6 h in urine of normotensive […] monkey at 10mg/kg, po; format: ADME, organism-based; conditions: simiiformes, in vivo; method in brief: as §4
Rattus norvegicus [29] = experiment: Diuretic activity was evaluated by measuring amount of K+ during 0-6 hr in urine of normotensive saline loaded rats at 3.0mg/kg, po; format: ADME, organism-based; conditions: in vivo, 3 mg/kg; method in brief: as §2

Diuretic activity (Rattus norvegicus [1]): 14.8 m equiv kg-1
Diuretic activity (Rattus norvegicus [2]): 14.8 m equiv kg-1
Diuretic activity (Canis familiaris [3]): 1.6 m equiv kg-1
Diuretic activity (Rattus norvegicus [4]): 13.9 m equiv kg-1
Diuretic activity (Canis familiaris [5]): 3 m equiv kg-1
Diuretic activity (Canis familiaris [6]): 7.9 m equiv kg-1
Diuretic activity (Rattus norvegicus [8]): 3 m equiv kg-1
Diuretic activity [9]: 0.7 m equiv kg-1
Diuretic activity [10]: 5.3 m equiv kg-1
Diuretic activity (Canis familiaris [11]): 7.5 m equiv kg-1
Diuretic activity (Canis familiaris [12]): 1 m equiv kg-1
Diuretic activity [13]: 1.1 m equiv kg-1
Diuretic activity (Rattus norvegicus [14]): 6.6 m equiv kg-1
Diuretic activity (Canis familiaris [15]): 6.2 m equiv kg-1
Diuretic activity (Rattus norvegicus [16]): 16.6 m equiv kg-1
Diuretic activity [19]: 5.3 m equiv kg-1
Diuretic activity (Rattus norvegicus [21]): 3.8 m equiv kg-1
Diuretic activity (Canis familiaris [22]): 1.8 m equiv kg-1
Diuretic activity (Canis familiaris [23]): 0.5 m equiv kg-1
Diuretic activity (Rattus norvegicus [25]): 9.6 m equiv kg-1
Diuretic activity (Rattus norvegicus [26]): 16.3 m equiv kg-1
Diuretic activity (Rattus norvegicus [27]): 2.6 m equiv kg-1
Diuretic activity [28]: 7.2 m equiv kg-1
Diuretic activity (Rattus norvegicus [29]): 3.8 m equiv kg-1
SMILES: CCOC(=O)COc1ccc(C(=O)c2ccc(O)c(CN)c2)c(Cl)c1Cl.Cl
Change (Rattus norvegicus [7]): -22%
Change (Rattus norvegicus [17]): -14%
Change (Rattus norvegicus [18]): -17%
Change (Rattus norvegicus [20]): -6%
Change (Rattus norvegicus [24]): -11%
